mABHD4 FP = ABHD4 (mouse) inhibition, primary FP screen; Q8VD66; purified mABHD4, FP-Rh probe fluorescence polarization; inhibition, % at 8.92 µM; hit rate 0.54% among 370,000; AID 720543;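 active means inhibition exceeding the mean over every tested compound plus 3 SD, cut at about 30% in these data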
Target sequence (Q8VD66 whole entry, looked up): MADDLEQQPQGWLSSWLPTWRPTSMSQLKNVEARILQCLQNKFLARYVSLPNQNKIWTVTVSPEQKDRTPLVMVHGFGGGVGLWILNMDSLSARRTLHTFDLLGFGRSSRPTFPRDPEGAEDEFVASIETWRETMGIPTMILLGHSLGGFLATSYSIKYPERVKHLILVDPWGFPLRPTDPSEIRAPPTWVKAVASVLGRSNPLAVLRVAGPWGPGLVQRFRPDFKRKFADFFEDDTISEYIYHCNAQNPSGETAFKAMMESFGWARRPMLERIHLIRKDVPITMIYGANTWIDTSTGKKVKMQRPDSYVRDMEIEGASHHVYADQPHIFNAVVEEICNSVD
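Assay system: wild-type mouse ABHD4 protein; compound: single nominal dose of 8.92 µM, 0.89% DMSO final; schedule: 45 min + 60 min at 25 °C; measured by: FP readout, ex 525 nm / em 598 nm; evaluation: % inhibition of FP-Rh probe binding versus controls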
HTRA1 inhibitor = inhibitors of human serine peptidase HTRA1. recombinant HTRA1, FP-rhodamine activity-based probe, fluorescence polarization. hit rate 0.5% among 340,000. inhibition, % at 5.96 µM. Q92743. AID 504803; in the data active means inhibition above about 36%
rCAG binder = binds r(CAG) RNA repeats; hit rate 1.3% among 370,000; r(CAG) RNA repeat, TO-PRO-1 dye displacement fluorescence; inhibition, % at 3 µM;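 active means inhibition above the plate cutoff, the mean of all test compounds on that plate plus 3 SD, cut at about 35% in these data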;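 further: higher means more dye released from RNA so lower well fluorescence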
PRMT1 FP inh = inhibitors of human PRMT1; Q99873; recombinant PRMT1, activity-based probe fluorescence polarization; inhibition, % at 2.79 µM; hit rate 1.3% among 370,000;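 active means inhibition above about 21% made by adding two undisclosed values, limit read from the data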
TCR CD3 inh = human TCR-CD3 binding inhibition. inhibition, % at 9.4 µM. TAMRA-labeled TCR probe fluorescence, biochemical. hit rate 0.37% among 360,000. AID 651800; in the data active means inhibition above about 19%;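 further: recombinant mutant TCR 2C K166C tagged with TAMRA read by polarization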
SIAE inh = blocks human sialic acid acetylesterase | Q9HAT2 | inhibition, % at 9.66 µM | SIAE FP-Rh probe binding, fluorescence polarization | hit rate 0.69% among 370,000;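 active means inhibition above a cutoff: mean of compounds within the control limits plus 3 SD of those, cut at about 17% in these data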
SIAE inh conf = confirmation of human SIAE inhibitors; SIAE FP-Rh activity-based probe, fluorescence polarization; AID 1117263; hit rate 13% among 2,300; inhibition, % at 9.66 µM; shares compounds with SIAE inh;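 active means mean inhibition of the replicates above the hit cutoff set in the primary screen, cut at about 17% in these data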;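 further: inhibitors lower polarization as more probe stays unbound to SIAE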
Numbers stand for hits; n = inactive; x = no result shown; + = active, no number. Rows were chosen to be rich in hits. Some 3.5% of all compounds tested hit in one or more screens of this group.

SMILES	mABHD4 FP	HTRA1 inhibitor	rCAG binder	PRMT1 FP inh	TCR CD3 inh	SIAE inh	SIAE inh conf
COc1cccc(-c2cc(CNC(=O)[C@H]3O[C@@H](n4ccc(=O)[nH]c4=O)[C@H](O)[C@@H]3O)no2)c1	n	x	n	n	n	74.7	68.0
COc1nc(OC)nc(N2CCC(C(=O)N(C)Cc3ccco3)CC2)n1	n	x	n	n	x	n	x
Cc1cc2cc(CNC(=O)Cc3ccc([N+](=O)[O-])cc3)ccc2n1C	n	n	n	n	n	n	x
COc1ccccc1C(=O)N1CCCC(c2nc(-c3cccs3)no2)C1 (stereo not drawn)	n	x	n	n	x	n	x
COc1ccc(/C=C2\SC(=S)N(CC(=O)OCC(=O)Nc3ccc([N+](=O)[O-])cc3OC)C2=O)cc1	n	n	n	n	n	n	x
O=C(O)CCN1CC2([N+](=O)[O-])C=CC(=O)C([N+](=O)[O-])(C1)C2CC(=O)c1ccccc1 (stereo not drawn)	n	n	n	n	n	17	n
COc1ccccc1C(=O)N1CCN(C(=O)[C@H]2O[C@@H](n3cnc(C(N)=O)n3)[C@H](O)[C@@H]2O)CC1	n	x	n	n	n	19	n
O=C(Nc1ccc(Br)cc1Br)Nc1cccc2[nH]c([C@@H]3O[C@H](CO)[C@@H](O)[C@H](O)[C@H]3O)nc12	n	x	n	n	n	19.3	n
O=C(O)c1cccc(-n2cccc2/C=C2\NC(=O)N(Cc3ccc(F)cc3)C2=O)c1	n	n	n	n	n	n	x
COc1cc(/C=C(/C#N)c2ccc(C)cc2)ccc1Oc1ccc([N+](=O)[O-])cn1	n	n	n	n	n	35	n
CCN(CC)C(=O)CSc1nc2c(sc(=S)n2-c2ccccc2)c(=O)n1-c1ccccc1OC	n	n	n	n	n	n	x
COc1cccc(C=NNC(=O)CSc2nc3ccccc3[nH]2)c1O	n	x	n	n	x	n	x
CCOC(=O)/C(=N/Nc1ccc(OC)cc1)Sc1nnc(CCc2ccccc2)n1-c1ccccc1	n	n	n	n	n	17	n
CCC(C(=O)N1CCN(S(C)(=O)=O)CC1)c1ccccc1 (stereo not drawn)	n	n	n	n	n	n	x
Cc1ccc(S(=O)(=O)Nc2cccc(C(=O)N3CCN(c4ccccc4O)CC3)c2)cc1F	n	n	n	n	n	21	n
O=[N+]([O-])c1ccc(OC[C@@H](O)CN2CCC(C(O)(c3ccccc3)c3ccccc3)CC2)c(Cl)c1	n	x	n	n	x	n	x
CCOC(=O)[C@]12CCCC=C1N(Cc1cccc3ccccc13)C(=O)[C@H](CC(=O)NCCc1ccccc1OC)C2	n	x	n	n	n	53	n
COc1ccc(NC(=O)CSc2ccc(-c3ccco3)nn2)cc1OC	n	n	n	n	n	18.5	n
CC(=O)Nc1ccc(NC(=O)C(C)OC(=O)COc2ccc(Nc3ccccc3)cc2)cc1 (stereo not drawn)	n	n	n	n	n	23	n
CCOC(=O)C1(Cc2ccccc2)CCN(Cc2ccc(C)cc2)CC1	n	x	n	n	x	n	x
O=C(NC(=S)Nc1cccc(NC(=O)c2ccccc2)c1)c1cccc([N+](=O)[O-])c1	n	n	n	n	n	63	n
CN1CCN(c2ccc(C(=O)c3ccccc3)cc2[N+](=O)[O-])CC1	n	n	n	n	n	n	x
CCN(CC)C(=O)C1=C(C)N(CCCN2CCCC2=O)C(=O)C(CC(=O)NCc2cccs2)C1 (stereo not drawn)	n	n	n	n	n	n	x
CCCc1c(C(=O)NNc2ccccc2OC)cnn1-c1ccccc1	n	n	n	n	n	18	n
COc1ccc(-n2c(SCC(=O)Nc3ccc4c(c3)OCCO4)nnc2-c2ccccc2)cc1	n	x	n	n	x	n	x
SMILES	mABHD4 FP	HTRA1 inhibitor	rCAG binder	PRMT1 FP inh	TCR CD3 inh	SIAE inh	SIAE inh conf
CCOc1cc(/C=C\c2[nH]c(=O)[nH]c(=O)c2[N+](=O)[O-])ccc1OC(C)CC (stereo not drawn)	n	x	n	n	n	n	x
O=C(Nc1cccc(S(=O)(=O)N2CCOCC2)c1)c1cn(-c2ccccc2)nc1-c1ccc(F)cc1	n	n	n	n	n	23	n
C[C@@H]1CCN(C2CC2)S(=O)(=O)c2c(cccc2N2CCC[C@@H]2CO)O1	n	x	n	n	x	n	x
COc1ccc2[nH]c3c(N4CCC(O)(c5cccc(C(F)(F)F)c5)CC4)ncnc3c2c1	n	n	n	n	n	18	n
O=S1(=O)c2ccc(N3CCC[C@@H]3CO)cc2O[C@@H]2CCN1C2	n	x	n	n	x	n	x
S=c1[nH]nc(Cn2c(-c3ccccn3)nc3ccccc32)n1-c1ccc2c(c1)OCCO2	n	n	n	n	n	19	n
Cc1ccccc1-c1nn(-c2ccc(F)cc2F)cc1CNCCN(C)C	n	n	n	n	n	n	x

Screens: PubChem, The Scripps Research Institute Molecular Screening Center
